A selection: hits, their analogues and other compounds. The true share with any hit is near 3.1%.
hERG protect: compounds protecting human hERG from proarrhythmic drug block; CHO-hERG, FluxOR thallium flux, dofetilide IC70 present; Q12809; 310,000 tested, 0.51% active; activation (rescue from dofetilide block), less the hit threshold, % at 10 µM;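 active = activation above the mean of controls blocked by dofetilide plus 5 SD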;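 note: thallium influx through hERG after potassium depolarization seen as dye fluorescence rise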
KCNQ1 inh: inhibitors of human KCNQ1 potassium channel; CHO-K1 KCNQ1, FluxOR thallium flux fluorescence; active compounds read high; B-score at 10 µM; 310,000 tested, 1.3% active;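 active = compounds whose thallium flux B-score, printed positive for inhibition, exceeds three library SD while starting fluorescence stays within three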;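 note: channel opened by potassium depolarization with thallium stimulus after 20 min compound exposure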
KCNK9 block: inhibitors of human KCNK9 two-pore domain potassium channel; AID 488922; B-score at 10 µM; HEK293 KCNK9, FluxOR thallium flux fluorescence; active compounds read low; Q9NPC2; 310,000 tested, 1.2% active;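 active = ratio B-score over 3 SD below the library mean, with starting fluorescence within 5 SD of its mean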;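 note: negative B-score means less thallium flux so channel inhibition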
KCNQ1 pot: human KCNQ1 channel potentiation or activation. B-score at 10 µM. P51787. AID 2648. 310,000 tested, 0.35% active. CHO-K1 KCNQ1, thallium flux FluxOR fluorescence; active compounds read high;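 active = fluorescence ratio B-score, a plate-corrected score, at least three library SD, with initial intensity B-score within 5 SD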
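System: CHO-K1 cells stably expressing KCNQ1 / Medium: assay buffer for compound exposure, DMSO matched across wells / Reagent: thallium- and potassium-containing depolarizing buffer / Compound: one concentration, matched DMSO / Incubation: 20 min compound pretreatment at room temperature / Measured by: kinetic FluxOR fluorescence, 10 s baseline plus 110 s post-stimulus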
KCNK3 block: human KCNK3 channel inhibition, primary screen. O14649. CHO-KCNK3 thallium flux, FluxOR fluorescence; active compounds read low. 340,000 tested, 0.84% active. B-score at 10 µM;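 active = B-score under library mean minus 4 SD, starting fluorescence ratio at most library mean plus 5 SD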;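 note: more negative B-score means stronger inhibition of thallium flux through KCNK3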
Target sequence (O14649 whole entry, looked up): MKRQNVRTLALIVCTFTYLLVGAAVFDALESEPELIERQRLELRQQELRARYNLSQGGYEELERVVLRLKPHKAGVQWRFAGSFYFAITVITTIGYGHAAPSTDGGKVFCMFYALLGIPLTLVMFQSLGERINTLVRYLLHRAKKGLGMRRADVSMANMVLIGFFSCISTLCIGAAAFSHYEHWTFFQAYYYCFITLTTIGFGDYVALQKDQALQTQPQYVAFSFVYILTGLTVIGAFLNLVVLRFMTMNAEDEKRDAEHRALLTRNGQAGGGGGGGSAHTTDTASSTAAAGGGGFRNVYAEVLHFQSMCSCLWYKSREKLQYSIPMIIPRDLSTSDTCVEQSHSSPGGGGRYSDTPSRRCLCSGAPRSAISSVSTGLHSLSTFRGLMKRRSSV
* hit, by the source's call.

For Oc1ccccc1CNc1cccc2cccnc12 the results were hERG protect -9, KCNQ1 inh inactive, KCNK9 block -7.3*, KCNQ1 pot inactive and KCNK3 block inactive.
For C[C@@H](NC(=O)c1nc[nH]c1C(=O)NCC(=O)OCc1ccccc1)c1ccccc1 the results were hERG protect -23, KCNQ1 inh inactive, KCNK9 block inactive, KCNQ1 pot inactive and KCNK3 block inactive.
CCCCn1c(=O)[nH]c(=O)c2c1nc(Cn1ncc(Cl)c(Cl)c1=O)n2CCC was read as hERG protect -17, KCNQ1 inh inactive, KCNK9 block inactive, KCNQ1 pot 11* and KCNK3 block inactive.
Screening CCOC(=O)C1=C(C)N=c2s/c(=C/c3ccc(OCC(=O)O)cc3)c(=O)n2C1c1ccc(F)cc1 (stereo not drawn) returned hERG protect -5, KCNQ1 inh inactive, KCNK9 block inactive, KCNQ1 pot inactive and KCNK3 block inactive.
`COc1cccc(CN(c2ccccc2C(=O)O)S(=O)(=O)c2ccc(C)cc2)c1` gave KCNK3 block inactive.
Screening CCCCn1c(-c2csc(C(C)C)c2)n[nH]c1=S returned hERG protect 5.0*, KCNQ1 inh inactive, KCNK9 block inactive, KCNQ1 pot inactive and KCNK3 block inactive.
For CCCOc1ccc(CN(CCC#N)C(=S)NC(=O)c2ccccc2)cc1 the results were hERG protect 59*, KCNQ1 inh inactive, KCNK9 block inactive, KCNQ1 pot 14* and KCNK3 block inactive.
`CCCc1cc(-c2[nH]ncc2-c2ccc3c(c2)OCCCO3)c(O)cc1O` gave hERG protect -28, KCNQ1 inh 6*, KCNK9 block inactive, KCNQ1 pot inactive and KCNK3 block inactive.
`Cc1ccc2[nH]c(=O)c(CN(CCc3ccccc3)C(c3nnnn3Cc3ccco3)C(C)C)cc2c1` (stereo not drawn) gave hERG protect -5, KCNQ1 inh inactive, KCNK9 block inactive, KCNQ1 pot inactive and KCNK3 block -8.9*.
Screening CCc1ccc(C(C)NC(=S)NC2CCCCC2)cc1 (stereo not drawn) returned hERG protect -3, KCNQ1 inh inactive, KCNK9 block inactive, KCNQ1 pot inactive and KCNK3 block inactive.
For Cc1ccc(N(C(C)C(=O)NCc2ccncc2)S(C)(=O)=O)cc1C (stereo not drawn) the results were hERG protect -3, KCNQ1 inh inactive, KCNK9 block inactive, KCNQ1 pot inactive and KCNK3 block inactive.
Screening CC(C)(C)C1CCc2c(sc(NC(=O)C3CC=CCC3C(=O)O)c2C#N)C1 (stereo not drawn) returned hERG protect 14*, KCNQ1 inh inactive, KCNK9 block inactive, KCNQ1 pot inactive and KCNK3 block inactive.
Cc1cc(C)c(S(=O)(=O)N2CCCC(C(=O)NCc3ccncc3)C2)c(C)c1 (stereo not drawn) was read as hERG protect -4, KCNQ1 inh inactive, KCNK9 block inactive, KCNQ1 pot inactive and KCNK3 block inactive.
CC[n+]1c(/C=C/Nc2ccccc2)sc2ccccc21 was read as hERG protect -14, KCNQ1 inh inactive, KCNK9 block inactive, KCNQ1 pot inactive and KCNK3 block inactive.
For O=C(Nc1cccc(-c2nn[nH]n2)c1)c1csc2c1CCCC2 the results were hERG protect -15, KCNQ1 inh inactive, KCNK9 block inactive, KCNQ1 pot inactive and KCNK3 block inactive.
`C/C(=N\Nc1ccc(F)cc1F)c1ccccc1O` gave hERG protect -10, KCNQ1 inh inactive, KCNK9 block inactive, KCNQ1 pot inactive and KCNK3 block inactive.
`Cc1cccc(/N=C/c2nc(-c3ccccc3Br)oc2O)n1` gave hERG protect -1, KCNQ1 inh inactive, KCNK9 block inactive, KCNQ1 pot inactive and KCNK3 block inactive.
For Cc1nc2ccccc2c(=O)n1CCCN1CCOCC1 the results were hERG protect 5.8*, KCNQ1 inh inactive, KCNK9 block inactive, KCNQ1 pot inactive and KCNK3 block inactive.
N#Cc1c2c(c(NCCN3CCOCC3)n3c1nc1ccccc13)CCCC2 was read as hERG protect -12, KCNQ1 inh inactive, KCNK9 block inactive, KCNQ1 pot inactive and KCNK3 block -8.9*.
Screening Cc1ccc2c(c1)C(=O)N1[C@H]3c4ccccc4OC[C@@H]3[C@H](c3ccccc3)[C@]1(C)C(=O)N2 returned KCNK3 block inactive.
`C[n+]1ccc(/C=C/c2c[nH]c3ccc(F)cc23)cc1` gave hERG protect -18, KCNQ1 inh 11*, KCNK9 block -6.7*, KCNQ1 pot inactive and KCNK3 block inactive.
Screening CCn1c(-c2cc(-c3ccc(OC(C)C)cc3)nc3ccccc23)n[nH]c1=S returned hERG protect -20, KCNQ1 inh 6*, KCNK9 block inactive, KCNQ1 pot inactive and KCNK3 block inactive.
O=[N+]([O-])c1cccc(/C=N\N2CCN(Cc3ccccc3Cl)CC2)c1 was read as hERG protect -1, KCNQ1 inh 6*, KCNK9 block inactive, KCNQ1 pot inactive and KCNK3 block inactive.
CCc1ccc(NS(=O)(=O)c2c(C(=O)N3CCCCCC3)c(C)n(C)c2C)cc1 was read as hERG protect -11, KCNQ1 inh inactive, KCNK9 block inactive, KCNQ1 pot inactive and KCNK3 block inactive.
Cc1cc(C)nc(NC(=O)c2cc(-c3ccc(C)s3)nc3ccccc23)c1 was read as hERG protect -5, KCNQ1 inh 6*, KCNK9 block inactive, KCNQ1 pot inactive and KCNK3 block inactive.
`O=C(NC(=S)NCCc1ccccc1)c1cccc(Cl)c1` gave hERG protect 12*, KCNQ1 inh inactive, KCNK9 block inactive, KCNQ1 pot 9* and KCNK3 block inactive.
`Cc1ccc(NC(=O)c2cccc3cccnc23)cc1` gave hERG protect -8, KCNQ1 inh inactive, KCNK9 block -7.6*, KCNQ1 pot inactive and KCNK3 block inactive.
Cc1ccc(NC(=O)c2oc3ccccc3c2COC(C)C)cc1S(=O)(=O)N1CCOCC1 was read as KCNK3 block -9.4*.
For CCCOc1ccc(/C=C/C(=O)N2CCOCC2)cc1 the results were hERG protect -6, KCNQ1 inh inactive, KCNK9 block inactive, KCNQ1 pot inactive and KCNK3 block inactive.
`CCOc1ccc(C(=O)Nc2ccc(NC(=O)c3ccccc3)cc2)cc1Br` gave hERG protect -7, KCNQ1 inh inactive, KCNK9 block inactive, KCNQ1 pot inactive and KCNK3 block inactive.
CON/C=N/C(=S)Nc1ncc(C(F)(F)F)cc1Cl was read as hERG protect 15*, KCNQ1 inh inactive, KCNK9 block inactive, KCNQ1 pot 51* and KCNK3 block inactive.
CC(C)c1ccc(NC(=S)Nc2ccc(OC(F)(F)F)cc2)cc1 was read as hERG protect -9, KCNQ1 inh 10*, KCNK9 block inactive, KCNQ1 pot inactive and KCNK3 block inactive.

Source: PubChem (Johns Hopkins Ion Channel Center)
